Experimental data as given in PubChem BioAssay AID504383 (The Scripps Research Institute Molecular Screening Center, 2011).
The whole screen tested about 2,500 compounds, of which about 1,200 (48%) were called active. So high a share suggests a set chosen from earlier hits. The list shows a part of the results. A number with no mark means an inactive call.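 Rule for the calls: active = mean activation above the low control average plus 3 SD, as set in the primary screen (cut at about 12% in these data); inactive = the rest.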

biological target: Troponin I, cardiac muscle (Homo sapiens) + Troponin T, cardiac muscle (Homo sapiens) + Troponin C, slow skeletal and cardiac muscles (Homo sapiens) (UniProt P19429+P45379+P63316); assay: cardiac RTF calcium sensitivity activators, confirmation, biochemical, IANBD-TnC fluorescence, triplicate (AID 504383); settings: IANBD-labeled cardiac RTF, Ca2+ sensitivity fluorescence; at 7.2 µM; hits give high values; scaled from EC20 to saturating calcium; tested at EC20 calcium, 0.472 mM;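 note: 0% = DMSO at 0.472 mM calcium and 100% = DMSO at 2.9 mM calcium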
How it was run: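 Assay system: labelled regulated thin filaments / Timing: 15 min at 25 °C / Detection: fluorescence intensity of labelled filaments / Measure: fluorescence gain scaled between EC20 and EC100 calcium controls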

| SMILES | activation |
| --- | --- |
| Cc1ccc(NC(=S)Nc2ccc3nc(-c4ccccn4)c(-c4ccccn4)nc3c2)cc1C | 15.9% (active) |
| COCc1cc(C)n(CC(=O)Nc2ccccc2C(=O)OC)c(=O)c1C#N | 23.2% (active) |
| COC(=O)c1cnn2c(C(F)(F)F)cc(-c3ccco3)nc12 | 4.76% |
| O=C(CNC(=O)c1cccc(Cl)c1)N/N=C/c1cccnc1 | 11% |
| O=C(O)c1cc(Cl)ccc1-c1ccc(/C=C/c2cc(C(F)(F)F)[nH]c(=O)n2)o1 | 56.3% (active) |
| COc1cc([N+](=O)[O-])ccc1N/C=C/C(=O)c1cccs1 | 5.01% |
| COCc1cc(=O)[nH]c2cc(NC(=O)C(C)(C)CCl)c(C)cc12 | 4.59% |
| Cc1ccc(CCC(=O)Nc2cc(Cl)ccc2Cl)o1 | 7.16% |
| Cn1cc(/C=C2\SC(=S)N(N3CCOCC3)C2=O)c2ccccc21 | 12.7% (active) |
| Cc1cc(-n2c(=O)c(C#N)cc3c(=O)n4ccccc4nc32)no1 | 14.7% (active) |
| Cc1cc(/C=C2/C(=O)N(C)C(=S)N2C)ccc1N1CCCC1 | 106% (active) |
| CCOc1ccc(C2C(C#N)=C(N)SC(N)=C2C#N)c(OCC)c1 | 10% |
| CCn1c(=N)n(CC(O)c2ccccc2)c2ccccc21 (configuration not stated) | 9.44% |
| Cc1ccc(CNC(=O)c2ccc(S(=O)(=O)N3CCCCC3)cc2)cc1 | 6.31% |
| O=c1c2ccccc2nc2n1CCCN2 | 17.2% (active) |
| O=C1NC(=Nc2ccccc2Cl)S/C1=C\c1cc([N+](=O)[O-])ccc1O | 20.8% (active) |
| COc1ccc2nc(C)cc(NCc3ccc(F)cc3)c2c1 | 10.7% |
| Cc1cc(N2C(=O)C(O)=C(C(=O)c3cccs3)C2c2ccc(F)cc2)no1 (configuration not stated) | 23.8% (active) |
| O=C(COc1ccc(Cl)cc1)NCc1ccccc1 | 10.9% |
| COc1ccc(C(=O)/C=C/c2ccc(N(C)C)cc2)c(OC)c1 | 7.89% |
| COC(=O)C1=C(C)NC(=O)/C1=C\N(C)C | 29.9% (active) |
| COc1ccc(OC)c(/C=C2\N=C(c3ccccc3)OC2=O)c1 | 33.8% (active) |
| Cn1c(CCNC(=O)c2ccco2)nc2ccccc21 | 919% (active) |

| SMILES | activation |
| --- | --- |
| CCCCc1ccc(NC(=O)N2CCNC(=O)C2CC(=O)Nc2ccsc2C(=O)OC)cc1 (configuration not stated) | 5.97% |
| CSc1c(CC(=O)NCCO)n(C)c2ccccc12 | 23.2% (active) |
| COc1cc2c3nnc(-c4ccc(F)cc4)c-3cn(Cc3cccc(C)c3)c2cc1OC | 11.1% |
| CN1/C(=C\C=C2/SC(=S)N(CC(=O)O)C2=O)C(C)(C)c2ccccc21 | 7.05% |
| Cc1nnc(SCC(=O)NC(C)(C)C)n1C1CCCCC1 | 45% (active) |
| CN(C)c1ccc(/C=C2\Oc3ccc(C#Cc4cccc(N)c4)cc3C2=O)cc1 | 4.36% |
| CC(C)CN1CCC(C(=O)N2CCN(c3ccccc3F)CC2)CC1 | 4.79% |
| O=C1CSC(=S)N1c1ccc(O)cc1 | 4.53% |
| COC(=O)C1=C(CSc2nc3c(cc2C#N)CN(C)CC3)OC(N)=C(C#N)C1c1ccc(F)cc1 (configuration not stated) | -0.37% |
| COc1ccc(N2C(=O)[C@@H]3[C@H](C2=O)[C@H](C(C)=O)N2c4ccccc4C=C[C@@H]32)cc1 | 9.39% |
| Cc1ncc(CO)c2cc(-c3nnc(Nc4ccc5c(c4)OCO5)s3)c(=O)oc12 | 70% (active) |
| O=C(Nc1ccccc1)OC1CCC2CC1CCC2OC(=O)Nc1ccccc1 (configuration not stated) | 7.87% |
| CCN(CC)c1ccc(/C=C(/C#N)c2nc3ccccc3[nH]2)c(OC(C)C)c1 | 127% (active) |
| CC1=NN(c2ccc(C)c(C)c2)C(=O)/C1=C/c1ccc2c(c1)n(C)c(=O)n2C | 57.9% (active) |
| COc1cc(/C=C2\N=C3CCCCCN3C2=O)ccc1O | 4.57% |
| C[n+]1ccc(/C=C/c2c[nH]c3ccc(F)cc23)cc1 | 5.69% |
| O=C(Cc1ccccc1)Nc1cccc(-c2nc3ncccc3o2)c1 | 15.3% (active) |
| CC(=O)n1cc(CO)c2ccccc21 | 262% (active) |
| CCCN(CCC)C(=O)C1c2ccccc2Oc2ccccc21 | 16.6% (active) |
| O=c1ccc2c(-c3ccccc3)c3ccc(O)cc3oc-2c1 | 88.1% (active) |
| Nc1c(C(=O)Nc2nccs2)sc2nc(-c3cccs3)cc(C(F)(F)F)c12 | 10.7% |
| COc1cc(/C=C/C=C2/CC/C(=C/C=C/c3ccc(O)c(OC)c3)C2=O)ccc1O | 19.4% (active) |
| CC(=O)c1ccc(NC(=O)CN2C(=O)/C(=C/C=C/c3ccccc3)SC2=S)cc1 | 13.7% (active) |

| SMILES | activation |
| --- | --- |
| N#Cc1c(N)oc(-c2ccccc2)c1-c1ccccc1 | 23.9% (active) |
| CCCCCCC(=O)N/N=C/c1ccco1 | 7.23% |
| CCOCCCNc1ccc(-c2ccccc2)nn1 | 8.24% |
| COc1ccc(C2c3ccc(O)cc3Oc3ncn(CCCO)c(=N)c32)cc1OC (configuration not stated) | 6.69% |
| CCOC(=O)C1=C(C)N=c2s/c(=C\c3ccc(OCC(=O)O)cc3)c(=O)n2C1c1ccc(Cl)cc1 (configuration not stated) | 14.5% (active) |
| COc1cccc(CNC(=O)C2CCCN(c3nc4ccccc4o3)C2)c1 (configuration not stated) | 1.39% |
| CCC(=O)Nc1ccc2c(c1)nc(CCN1CCN(C)CC1)n2C | 56% (active) |
| CCOC(=O)c1cc(C#N)c(SCC(=O)c2cc(C#N)c(SC)nc2C)[nH]c1=O | 15.6% (active) |
| CCOc1c2ccc(C(=O)NCc3ccc(C)cc3)cc2nn1CCOC | 0.03% |
| COc1ccc(CCNC(=O)CN(C)S(=O)(=O)c2ccc3c(c2)CCC(=O)N3)cc1OC | 8.22% |
| OCCN1CCN(CC(O)COc2ccc(C34CC5CC(CC(C5)C3)C4)cc2)CC1 (configuration not stated) | 90.4% (active) |
| CCCC(NC(=O)CCc1c(C)c2cc3c(-c4ccccc4)coc3cc2oc1=O)C(=O)O (configuration not stated) | 181% (active) |
| CCOC(=O)/C(C#N)=C\C=C1C=CN(C)C=C1 | 8.19% |
| COc1ccc2nc3ccccc3[n+]([O-])c2c1 | 13.1% (active) |
| O=c1[nH][nH]c(C(F)(F)F)c1C=Nc1cccc(Cl)c1 | 60% (active) |
| Cc1cc(-c2ccccc2C(=O)NC2CCCCC2)on1 | 6.39% |
| CC(C)(C)c1ccc(-c2n[nH]c(=S)n2CC2CCCO2)cc1 (configuration not stated) | 101% (active) |
| COc1ccc(C(=O)N/N=C/c2sc3ccccc3c2O)cc1 | 14.3% (active) |
| CCc1ccc(Nc2n[n+](-c3ccccc3)c(-c3ccc(N(CC)CC)cc3)s2)cc1 | 5.32% |
| CCOC(=O)Cc1csc(CC(N)=O)n1 | 4.59% |
| CCCc1ccc(OCc2ccc(C(=O)NN)o2)c(OC)c1 | 7.64% |
| Cc1cccc(CSc2ccc(-c3ccco3)nn2)c1 | -0.44% |
| COc1cccc(CNC(=O)CCC(=O)N2CC(C)Oc3ccccc32)c1OC (configuration not stated) | 4.26% |

| SMILES | activation |
| --- | --- |
| O=C1NC(c2ccccc2)=C(c2nc3ccccc3s2)C(c2ccc(O)cc2)N1 (configuration not stated) | 2.85% |
| C/C(=N/NS(=O)(=O)c1ccccc1)c1ccc(NC(=O)C2CC2)cc1 | 20.7% (active) |
| CC(=O)N1CCN(S(=O)(=O)c2cccc(C(=O)NNC(=O)c3ccc(Br)cc3)c2)CC1 | 7.22% |
| O=C(CC1SC(N2CCCCC2)=NC1=O)Nc1ccc(C(=O)NCc2ccccc2)cc1 (configuration not stated) | 9.91% |
| COc1ccc(OC)c(C2C3CN(C(C)C)CC=C3C(C#N)=C(N)C2(C#N)C#N)c1 (configuration not stated) | 17.8% (active) |
| COc1cccc(CC(NC(C)=O)C(=O)NC2CCN(c3nc(C)cc(C)c3C#N)CC2)c1OC (configuration not stated) | 34% (active) |
| O=C(c1ccco1)N1CCN(c2ncnc3c(-c4ccc(Cl)cc4)nsc23)CC1 | 112% (active) |
| O=C(Nc1ccc(S(=O)(=O)Nc2ncccn2)cc1)c1nn(Cc2ccccc2)c(=O)c2ccccc12 | 736% (active) |
| Cc1cc(C(=O)NNC(=S)Nc2ccccc2C)cs1 | 15.8% (active) |
| O=S1(=O)CCOC[C@H](CC2CCCCC2)N1Cc1ccccc1 | 3.3% |
| CCOc1ccc(NC(=O)c2cccc(OC(=S)N3CCOCC3)c2)cc1 | 3.8% |
| Nc1ccc2c(O)cc(S(=O)(=O)O)cc2c1 | 16.8% (active) |
| CC(=O)NCC(O)c1ccc([N+](=O)[O-])cc1 (configuration not stated) | 7.74% |
| Cc1ccc(OCCCC(=O)NC2CCCCC2)cc1 | 4.78% |
| Cc1cc2nc3c(=O)[nH]c(=S)[nH]c3nc2cc1NC(=O)C(F)(F)F | 25.4% (active) |
| Nc1ccc2nc3c(=O)n(C4CCCCC4)c(=O)[nH]c3nc2c1 | 16.6% (active) |
| O=C(C[n+]1cccc2ccccc21)c1ccccc1 | 10.7% |
| CN(Cc1ccccc1)C(=O)c1cccc(N2C(=O)NC3CC2(C)Oc2ccccc23)c1 (configuration not stated) | 54% (active) |
| Cc1ccc(/C=C/c2ccc(N(C)C)cc2)[n+](C)c1 | 9.58% |
| Cc1ccccc1S(=O)(=O)Cc1ccc(C(=O)NCCN(C)Cc2ccccc2)o1 | 28.6% (active) |
| Cc1ccc([C@@H]2C3COCC=C3C(C#N)=C(N)C2(C#N)C#N)o1 (some centres not stated) | 13.5% (active) |
| Nc1nc(NCCCN2CCOCC2)nc(Nc2cccc(Cl)c2)c1[N+](=O)[O-] | 5.57% |
| C/C(N)=C(/C#N)C(=O)CSc1n[nH]c(-c2cccs2)n1 | 11.4% |
